In PMC8122083 (ACS infectious diseases, 2021):

Columns and labels:
H. pylori [1] = conditions: cited from earlier work
H. pylori ATCC 43504 = experiment: H. pylori IC50 dose response; assay type: cell-based; conditions: Helicobacter pylori, ATCC43504, read-out: H. pylori ATCC 43504 pIC50 (converted)
H. pylori [2] = experiment: H. pylori IC50 of high-throughput screening hits; assay type: cell-based; conditions: Helicobacter pylori, read-out: H. pylori IC50
H. pylori SS1 = experiment: H. pylori IC50 dose response; assay type: cell-based; conditions: Helicobacter pylori, SS1, read-out: H. pylori SS1 pIC50 (converted)
Cytotoxicity assay = assay type: cell-based; conditions: human, FaDu cells
Outline: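 FaDu cells, maintained per ATCC protocols, were seeded in EMEM with 10% FBS at 3 x 10^5 cells/ml and grown 24 h at 37°C, 5% CO2. Medium was replaced with two-fold serial dilutions of test compound in fresh medium for 72 h, then with FBS-free EMEM plus resazurin (final 0.15 mM) for 3-5 h. Fluorescence read at ex 540/em 590 nm. IC50 fitted from percent inhibition versus growth controls, converted to pIC50, and reported as mean ± S.E.M.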

SMILES	H. pylori minimum inhibitory concentration (MIC) (H. pylori [1]) [ng/mL]	IC50 (H. pylori ATCC 43504) [µM]	IC50 (H. pylori [2]) [µM]	IC50 (H. pylori SS1) [µM]	IC50 at 72 h (Cytotoxicity assay) [µM]
CC[C@H]1OC(=O)[C@H](C)[C@@H](O[C@H]2C[C@@](C)(OC)[C@@H](O)[C@H](C)O2)[C@H](C)[C@@H](O[C@@H]2O[C@H](C)C[C@H](N(C)C)[C@H]2O)[C@](C)(OC)C[C@@H](C)C(=O)[C@H](C)[C@@H](O)[C@]1(C)O [clarithromycin]	8	–	–	–	–
OCCCNc1ncnc2sc(-c3ccccc3)cc12 [Compound 1, 3-((6-phenylthieno[2,3-d]pyrimidin-4-yl)amino)propan-1-ol]	–	1.58	1.55	1.58	126
